Data published in ChEMBL document CHEMBL3228006, “Orally active esters of cephalosporin antibiotics. 3. Synthesis and biological properties of aminoacyloxymethyl esters of 7-[D(-)-mandelamido]-3-[[(1-methyl-1H-tetrazol-5-yl)thio]methyl]-3-cephem-4-carboxylic acid” (J Med Chem, 1979).

Assays:
[1] = system: Blood; experiment: Drug metabolism in mouse assessed as cefamandole level in blood using Micrococcus luteus ATCC 9341 as detecting organism at 17 mg/kg, po by disk-plate microbiology assay; type: ADME, organism-based; design: dose 17 mg/kg, route oral; conditions: in vivo
Procedure, shortened: (§1)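 Mice dosed orally at 17 mg/kg; cefamandole activity in blood or urine measured by disk-plate microbiological assay with Micrococcus luteus ATCC 9341 as detecting organism.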

[2] = Drug metabolism in mouse assessed as cefamandole level in small intestine using Micrococcus luteus ATCC 9341 as detecting organism at 17 mg/kg, po by disk-plate microbiology assay; type: ADME, organism-based; design: dose 17 mg/kg, route oral; conditions: in vivo
[3] = Chemical stability of the compound in phosphate buffer at pH 6 assessed as hydrolysis after 20 mins by paper electrophoresis analysis; type: physicochemical; conditions: for Stability: buffer, pH 6, 20 min; for degraded at 20 min: phosphate buffer, pH 6, read-out: Drug degradation
Procedure, shortened: (§2)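 Ester dissolved in buffer (pH 2.5, 4.5 or 6.0) at 37 °C; samples taken at 0, 20, 40, 60 min and run on paper electrophoresis strips at 400 V in 0.1 M pyridine-acetate buffer for 2 h, steamed, dried, spots seen under UV. Extent of hydrolysis estimated approximately by comparing visual UV zone intensity of ester versus parent acid.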

[4] = Chemical stability of the compound in phosphate buffer at pH 2.5 assessed as hydrolysis up to 60 mins by paper electrophoresis analysis; type: physicochemical; conditions: pH 2.5, 1 h; procedure, shortened: as §2
[5] = system: Streptococcus pyogenes; experiment: Antibacterial activity against Streptococcus pyogenes C203 infected in po dosed Swiss mouse assessed as protection against bacterial infection administered 1 to 5 hrs after bacterial infection; type: functional
Procedure, shortened: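 Swiss white mice (13-15 g), groups of eight, infected ip with broth suspension of S. pyogenes C203 lethal to 100% of untreated mice in 24-48 h. Five groups per test received graduated oral doses at 1 and 5 h post-challenge. ED50 by Reed and Muench method from survivors at 7 days.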

[6] = Chemical stability of the compound in phosphate buffer at pH 4.5 assessed as hydrolysis up to 60 mins by paper electrophoresis analysis; type: physicochemical; conditions: pH 4.5, 1 h; procedure, shortened: as §2
[7] = Drug metabolism in mouse assessed as cefamandole level in urine using Micrococcus luteus ATCC 9341 as detecting organism at 17 mg/kg, po by disk-plate microbiology assay; type: ADME, organism-based; design: dose 17 mg/kg, route oral; conditions: in vivo; procedure, shortened: as §1

| SMILES | Drug metabolism [1] | Drug metabolism [2] | Stability [3] | Stability [4] | Stability [6] | Drug metabolism [7] | degraded at 20 min [3] [%] | ED50 [5] [mg/kg] |
| --- | --- | --- | --- | --- | --- | --- | --- | --- |
| CC(C)[C@H](N)C(=O)OCOC(=O)C1=C(CSc2nnnn2C)CS[C@@H]2[C@H](NC(=O)[C@H](O)c3ccccc3)C(=O)N12.Cl | metabolite_notdetected | metabolite_detected | Unstable | Stable | Unstable | metabolite_notdetected | – | 14.3 |
| CC[C@H](C)[C@H](N)C(=O)OCOC(=O)C1=C(CSc2nnnn2C)CS[C@@H]2[C@H](NC(=O)[C@H](O)c3ccccc3)C(=O)N12.Cl | – | – | Unstable | Stable | Unstable | – | – | 8.6 |
| Cl.Cn1nnnc1SCC1=C(C(=O)OCOC(=O)[C@@H](N)Cc2ccccc2)N2C(=O)[C@@H](NC(=O)[C@H](O)c3ccccc3)[C@H]2SC1 | – | – | – | Stable | Unstable | – | 50 | 15.3 |
| Cn1nnnc1SCC1=C(C(=O)[O-])N2C(=O)[C@@H](NC(=O)[C@H](O)c3ccccc3)[C@H]2SC1.[Li+] | – | – | – | – | – | – | – | 12 |

The next lines start with results.

| Drug metabolism [1] | Drug metabolism [2] | Stability [3] | Stability [4] | Stability [6] | Drug metabolism [7] | degraded at 20 min [3] [%] | SMILES | ED50 [5] [mg/kg] |
| --- | --- | --- | --- | --- | --- | --- | --- | --- |
| metabolite_notdetected | metabolite_detected | Unstable | Stable | Unstable | metabolite_notdetected | – | Cl.Cn1nnnc1SCC1=C(C(=O)OCOC(=O)CN)N2C(=O)[C@@H](NC(=O)[C@H](O)c3ccccc3)[C@H]2SC1 | 20.4 |
| – | – | Unstable | Stable | Unstable | – | – | CC(C)C[C@H](N)C(=O)OCOC(=O)C1=C(CSc2nnnn2C)CS[C@@H]2[C@H](NC(=O)[C@H](O)c3ccccc3)C(=O)N12.Cl | 10.4 |
| metabolite_notdetected | metabolite_detected | – | Stable | Unstable | metabolite_notdetected | 20 | COC(=O)[C@H](N)CC(=O)OCOC(=O)C1=C(CSc2nnnn2C)CS[C@@H]2[C@H](NC(=O)[C@H](O)c3ccccc3)C(=O)N12.Cl | 25.2 |
